Assay results collected from several papers.
Lines come from different studies, so protocols differ.
STK38L: Serine/threonine-protein kinase 38-like (STK38L, Homo sapiens, UniProt Q9Y2H1)

With C[C@H](C(=O)N[C@H]1COc2ccccc2[C@@H]1S(C)(=O)=O)c1ccc(F)cc1 the inhibition was -12% (Beta-3 adrenergic receptor (ADRB3, Homo sapiens, UniProt P13945); cell-free assay; 10 µM).
With COc1cc(Nc2ncc(F)c(Nc3ccc4c(n3)NC(=O)C(C)(C)O4)n2)cc(OC)c1OC the inhibition was 48% (STK38L; binding; 10 µM).
With Nc1ncc(-c2nc(N3CCOCC3)nc(N3CCOCC3)n2)c(C(F)F)n1 the remaining binding was 88% (Cyclin-dependent kinase 3 (CDK3, Homo sapiens, UniProt Q00526); binding, competition with immobilised ligand; 10 µM).
For Cn1c(=O)n(CCC(C)(C)O)c2cc(Nc3nc(N4CCCC(CO)C4)ncc3Cl)ccc21 (centres unmarked), the Dmax was roughly 60% (B-cell lymphoma 6 protein (BCL6, Homo sapiens, UniProt P41182); protein level, degrader; SU-DHL-4).
CCSC(=O)N1CCCCCC1 gave a kinact/KI of 76 M⁻¹ s⁻¹ (Aldehyde dehydrogenase, mitochondrial (ALDH2, Homo sapiens, UniProt P05091); enzyme activity, inhibitor).
With COc1ncccc1-c1cnn2ccc(N3CCN(C(=O)OC(C)C)CC3)nc12 the remaining binding was 100% (STK38L; binding, competition with immobilised ligand; 1 µM).
C#Cc1n[nH]c2c(-c3cn([C@@H](C)c4ccccn4)c(=O)[nH]c3=O)cc(F)cc12 has an inhibition of 0.2% (Serine/threonine-protein kinase PAK 4 (PAK4, Homo sapiens, UniProt O96013); enzyme activity, inhibitor; 0.1 µM).
With CCN(CC)CCCC[C@H](NC(=O)[C@H](CC(C)C)NC(=O)[C@H](C)NC(=O)[C@H](Cc1ccccc1)NC(=O)c1ccc(C(C)(C)C)cc1)C(=O)N[C@@H](CO)C(=O)OC the ΔTm was 0.19 °C (Bromodomain-containing protein 2, BD1 (BRD2, Homo sapiens, UniProt P25440); thermal stability, DSF; 25 µM).
With C#Cc1n[nH]c2c(-c3cn([C@@H](C)c4ccccc4)c(=O)[nH]c3=O)cc(F)cc12 the inhibition was -1.8% (Serine/threonine-protein kinase Sgk1 (SGK1, Homo sapiens, UniProt O00141); enzyme activity, inhibitor; 0.1 µM).
With Cc1nn(C)cc1-c1nc2c(N3CCN(Cc4ccc(Cl)cc4)CC3)c(Cl)cnc2[nH]1 the remaining binding was 100% (Tyrosine-protein kinase Tec (TEC, Homo sapiens, UniProt P42680); binding, competition with immobilised ligand; 1 µM).
With CC[C@]1(O)C[C@H]2CN(CCc3c([nH]c4ccccc34)[C@@](C(=O)OC)(c3cc4c(cc3OC)N(C=O)[C@H]3[C@@](O)(C(=O)OC)[C@H](OC(C)=O)[C@]5(CC)C=CCN6CC[C@]43[C@@H]65)C2)C1 the remaining activity was 33.6% (Organic cation/carnitine transporter 2 (SLC22A5, Homo sapiens, UniProt O76082); transporter uptake, inhibitor; HEK293; 100 µM).
